The results in this text go back to ChEMBL document CHEMBL5705901, “Exploiting selective BCL-2 family inhibitors to dissect cell survival dependencies and define improved strategies for cancer therapy” (Sci Transl Med, 2015).

Data set [1] concerns A549. Nature of the data set: Antitumor activity against 3 times passaged human A549 cells xenografted in iv dosed SCID mouse assessed as tumor growth delay relative to control. The data set is classed as functional.
Data set [2] is described as follows: Toxicity in iv dosed SCID-bg mouse assessed as tolerance. In kind it is organism-based. The note with it: in vivo.
For data set [3], the system named is MDA-MB-231. The data set can be described thus: Antitumor activity against LC3 positive human MDA-MB-231 cells xenografted in SCID mouse assessed as maximum tumor growth inhibition at 7.5 mg/kg, iv administered as single dose relative to control. In kind it is functional. To be noted: read-out: TGI. In a few lines: (§1)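 MDA-MB-231 LC3 metastatic breast cancer xenograft, 10 mice per group, with a vehicle control. Dosing: oral agent 25 mg/kg daily for 14 days; docetaxel 7.5 mg/kg iv once; combination gives both regimens. Mean tumor volumes tracked. TGImax = 100(1 − Tv/Cv) from mean treated vs control volumes. TGD = 100(T/C − 1) from median times to reach 1 cm3.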

Data set [4] in a line: Toxicity in iv dosed SCID-bg mouse assessed as body weight loss relative to control. The data set is classed as organism-based. The note with it: in vivo.
The subject of data set [5] is NCI-H1650. The data set can be described thus: Antitumor activity against human NCI-H1650 cells xenografted in SCID-bg mouse assessed as tumor growth delay at 7.5 mg/kg, iv administered as single dose relative to control. The data set is classed as functional. In a few lines: (§2)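 NCI-H1650 NSCLC xenografts, ten mice per group. Arms: vehicle; docetaxel iv once at 7.5 mg/kg; oral agent daily for 14 days at 25 mg/kg; and the two combined. TGImax = 100(1 − Tv/Cv) from mean volumes. TGD = 100(T/C − 1) from median times to reach 1 cm3.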
(Xenograft models place foreign cells or tissue in a host animal.)

In data set [6] the test system is MDA-MB-231. The data set can be described thus: Antitumor activity against LC3 positive human MDA-MB-231 cells xenografted in SCID mouse assessed as tumor growth delay at 7.5 mg/kg, iv administered as single dose relative to control. The data set is classed as functional. In a few lines:
as §1

The subject of data set [7] is EBC-1. Nature of the data set: Antitumor activity against human EBC-1 cells xenografted in iv dosed SCID-bg mouse assessed as tumor growth delay relative to control. In kind it is functional.
In data set [8] the test system is NCI-H358. The data set can be described thus: Antitumor activity against human NCI-H358 cells xenografted in iv dosed SCID mouse assessed as tumor growth delay relative to control. The data set is classed as functional. In a few lines:
(§3)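 Tumor volume-based endpoints. TGD = 100(T/C − 1), where T and C are the median times for the treated and control groups to reach 1 cm3. Groups were five mice for NCI-H747 and OVCAR-5 and eight for NCI-H358. Docetaxel was given intravenously and the test agent orally.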

Data set [9] has as its system A549. Nature of the data set: Antitumor activity against 3 times passaged human A549 cells xenografted in iv dosed SCID mouse assessed as maximum tumor growth inhibition relative to control. In kind it is functional.
The subject of data set [10] is OVCAR-5. Nature of the data set: Antitumor activity against human OVCAR-5 xenografted in iv dosed SCID mouse assessed as tumor growth delay relative to control. The data set is classed as functional. In a few lines: as §3
Data set [11] in a line: Toxicity in iv dosed SCID mouse assessed as tolerance. The note with it: in vivo. In kind it is organism-based.
Data set [12] has as its system NCI-H1650. The data set can be described thus: Antitumor activity against human NCI-H1650 cells xenografted in SCID-bg mouse assessed as maximum tumor growth inhibition at 7.5 mg/kg, iv administered as single dose relative to control. The data set is classed as functional. To be noted: read-out: TGI. The method, boiled down:
as §2

For data set [13], the system named is NCI-H747. The data set can be described thus: Antitumor activity against human NCI-H747 cells xenografted in iv dosed SCID-bg mouse assessed as tumor growth delay relative to control. The data set is classed as functional. The method, boiled down:
as §3

For data set [14], the system named is NCI-H358. Nature of the data set: Antitumor activity against human NCI-H358 cells xenografted in iv dosed SCID mouse assessed as maximum tumor growth inhibition relative to control. The data set is classed as functional.
Data set [15] concerns EBC-1. The data set can be described thus: Antitumor activity against human EBC-1 cells xenografted in iv dosed SCID-bg mouse assessed as maximum tumor growth inhibition relative to control. In kind it is functional.
Data set [16] can be described thus: Toxicity in Sprague-Dawley rat assessed as inhibition of granulopoiesis by measuring reduction in neutrophil count at 5 mg/kg, iv administered once and measured on day 6 by microscopic analysis relative to control. Further details: scale not given: the % may be the effect or the level left. The data set is classed as organism-based. To be noted: in vivo, 144 h, time 6 day. In a few lines: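 Male Sprague-Dawley rats, n = 10 per group: docetaxel 5 mg/kg i.v. once, or oral inhibitor daily for 5 days (30, 50 or 7 mg/kg depending on agent), alone or combined with docetaxel, against vehicles. Total neutrophil and platelet counts in blood collected on day 6; Tukey-Kramer test versus vehicle.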

Data set [17] is described as follows: Toxicity in iv dosed SCID mouse assessed as body weight loss relative to control. The data set is classed as organism-based. The note with it: in vivo.
Data set [18] has as its system NCI-H747. Nature of the data set: Antitumor activity against human NCI-H747 cells xenografted in iv dosed SCID-bg mouse assessed as maximum tumor growth inhibition relative to control. In kind it is functional.
Data set [19] concerns OVCAR-5. The data set can be described thus: Antitumor activity against human OVCAR-5 xenografted in iv dosed SCID mouse assessed as maximum tumor growth inhibition relative to control. The data set is classed as functional.

By TGI is commonly meant the reduction of tumour growth relative to the control group.

For `CC(=O)O[C@@]12CO[C@@H]1C[C@H](O)[C@@]1(C)C(=O)[C@H](O)C3=C(C)[C@@H](OC(=O)[C@H](O)[C@@H](NC(=O)OC(C)(C)C)c4ccccc4)C[C@@](O)([C@@H](OC(=O)c4ccccc4)[C@H]21)C3(C)C` [DOCETAXEL ANHYDROUS], the Activity is 108% with A549 [1]; “Non-Toxic” in [2]; less than 9% in data set [4]; 52% in the data set on NCI-H1650 [5]; 82% in the data set with MDA-MB-231 [6]; 44% in the data set with EBC-1 [7]. In addition, the Activity is 47% in the data set with NCI-H358 [8]; 54% in the data set on OVCAR-5 [10]; “Non-Toxic” in [11]; 113% in the data set with NCI-H747 [13]; 61% in data set [16]; less than 9% in data set [17]. Besides, the inhibition in vivo at 7.5 mg/kg with MDA-MB-231 [3] came to 73%; in the data set on NCI-H1650 [12] it was 82%. In addition, the TGI in the data set on A549 [9] was found to be 71%; in the data set with NCI-H358 [14], 58%; in the data set on EBC-1 [15] it was 76%; with NCI-H747 [18] it was 52%; in the data set on OVCAR-5 [19], 39%.
